Broadly, the inhibition is the share of the control response that was lost under treatment. For orientation: IC50 means the concentration that gives 50% inhibition.

For one assay, the system named is DL tumor cells. Put plainly: In vitro tumoricidal activity. The assay is classed as cell-based, murine. The note with it: Mus musculus, read-out: growth inhibition, highest inhibition recorded.
Another assay deals with Raji. Nature of the assay: Tumoricidal activity against human lymphoma cell line Raji. The assay is classed as cell-based.
For the next assay, the system named is IFN-γ. Nature of the assay: IFN-γ production by CTLs derived from treated DL mice. The assay is classed as in vivo. The note with it: CD8+ T cells; text to Figure 5K. An outline of the steps:
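CD8+ T cells (CTLs) are taken from DL lymphoma-bearing mice treated with oral test compound plus rIL15-activated dendritic cells and compared with cells from untreated DL mice. IFN-γ is read by flow cytometry histogram. Data shown are representative of four experiments (n = 4).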

Assay [1] deals with CD4+CD25+FOXP3+ Treg cells. Put plainly: Flow cytometry of CD4+CD25+FOXP3+ Treg cells in DL mice. In kind it is in vivo. The note with it: in the spleen (so in the source); DL mouse 19.4%; Figure 2I. In general terms: Flow cytometry measures light scatter and fluorescence of single cells or particles in a stream.
A further assay relates to JE6.1. Put plainly: Tumoricidal activity against human lymphoma cell line JE6.1. The assay is classed as cell-based.
A further assay relates to U937. Nature of the assay: Tumoricidal activity against human lymphoma cell line U937. In kind it is cell-based. The note with it: U-937.
The next assay deals with THP-1. Put plainly: Tumoricidal activity against human lymphoma cell line THP-1. The assay is classed as cell-based.

With `Cc1cccc(-c2nn3c(c2-c2ccnc4ccc(C(N)=O)cc24)CCC3)n1` [galunisertib], the inhibition at 10 µM with DL tumor cells is around 80%. The IC50 in the assay with Raji was 776 nM; in the assay with JE6.1 it was 164 nM; with U937 it was 124 nM; in the assay with THP-1 it was 108 nM. In the assay with IFN-γ, the “IFN-γ in T cells derived from treated animals” value turned out to be 52%. Moreover, the “CD4+CD25+ cells” value in assay [1] was “intermediate effect”.
